# From PubChem
# Most compounds without a hit are left out; they make up all but 0.75% or so of the library.
# Mdm2 ligase inh: inhibitors of human Mdm2 E3 ubiquitin ligase; AID 1230; cell-based MDM2 ubiquitination luciferase reporter, 2 h; 0 = plate control, 100 = twice control, blank-subtracted; signal enhancement, % at 5 µM; 210,000 compounds, 0.11% hits;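 active = signal enhancement of 30% or more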;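 also: luminescence tracks abundance of the self-degrading MDM2-luciferase fusion protein; higher signal means inhibition of MDM2 E3 ligase activity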
# Target sequence (Q00987 whole entry, looked up, the tested form may be a part): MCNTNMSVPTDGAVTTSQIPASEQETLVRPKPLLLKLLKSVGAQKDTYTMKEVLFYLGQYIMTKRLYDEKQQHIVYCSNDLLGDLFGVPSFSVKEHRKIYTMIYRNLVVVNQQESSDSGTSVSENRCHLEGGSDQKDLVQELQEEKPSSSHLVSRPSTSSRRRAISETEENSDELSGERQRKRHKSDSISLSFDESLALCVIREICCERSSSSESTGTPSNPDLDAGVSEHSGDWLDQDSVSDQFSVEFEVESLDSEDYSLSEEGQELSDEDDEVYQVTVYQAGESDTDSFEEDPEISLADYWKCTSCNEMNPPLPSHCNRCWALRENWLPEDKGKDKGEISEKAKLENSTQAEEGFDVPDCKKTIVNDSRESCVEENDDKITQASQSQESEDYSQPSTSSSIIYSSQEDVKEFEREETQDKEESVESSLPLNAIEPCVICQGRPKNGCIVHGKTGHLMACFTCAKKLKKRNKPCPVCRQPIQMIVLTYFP
#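 Timing – 2 h compound exposure at 37 °C · Assay system – mammalian cells stably expressing self-ubiquitinating, self-degrading MDM2 E3–luciferase fusion · Amount – 2000 cells seeded into each well · Measure – % luminescence enhancement versus blank-corrected plate control mean · Measured by – SteadyLite luminescence, 15 min reagent step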
# NCF1 inh: blocks human p47phox regulatory protein of NADPH oxidases | AID 1274 | inhibition, % at 24.7 µM | 220,000 compounds, 0.53% hits | p47phox/p22phox peptide binding, fluorescence polarization, 2 h | P14598;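 active = inhibition above about 30%, limit read from the data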;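 also: 0% = p47phox with labelled peptide and 100% = labelled peptide alone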
# Rad51 HR inh: blocks human Rad51 in homologous recombination | Q06609 | 200,000 compounds, 0.085% hits | AID 1385 | inhibition, % at 10 µM | hRad51 DNA strand exchange, fluorescence dequenching;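 active = inhibition above 40% at the single screening dose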;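 also: 0% = DMSO control wells and 100% = blanks with heterologous ssDNA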
#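 material = hRad51 filaments on single-stranded DNA | timing = filaments 15 min 37 °C, then compound 30 min | signal = FRET fluorescence dequenching, excitation 485 nm, emission 520 nm | benchmarks = control wells and blank wells on each plate | evaluation = percent inhibition relative to plate controls and blanks | compound = 10 µM final, single point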
# TbHK1 inh: blocks Trypanosoma brucei hexokinase 1 activity; inhibition, % at 10 µM; 220,000 compounds, 0.11% hits; recombinant TbHK1, G6PDH-coupled NADH A340;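 active = inhibition of 50% or more in the single-dose primary screen; inactive = inhibition below 50%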
# * = called active by the depositor; i = inactive; . = no result given.
SMILES,Mdm2 ligase inh,NCF1 inh,Rad51 HR inh,TbHK1 inh
O=P(OCC(F)(F)C(F)F)(N1CCOCC1)N1CCOCC1,-9.8,-6.0,88.5*,4.9
CC(=O)OC1(c2ccccc2)CCN(C)C(C)C1C (configuration not stated),-8.3,-3.5,1.1,0.9
O=C1NC(=O)N(Cc2ccc(F)cc2)C(=O)/C1=C\c1ccc(N2CCCC2)cc1,-7.1,193.4*,-104.5,-20.2
CCN(CC)c1ccc(/C=C2/C(=O)NC(=O)N(Cc3ccco3)C2=O)cc1,-25.0,167.8*,-82.6,-20.6
CC(C)(C)P(=O)(N1CCOCC1)N1CCOCC1,-3.8,-16.1,-6.0,-5.5
CC(C)N1C(=O)/C(=C/C=C/c2ccco2)C(=O)N(Cc2ccco2)C1=O,13.3,-32.1,-55.2,15.1
O=C1NC(=O)C(=Cc2ccc(N3CCOCC3)o2)C(=O)N1,-11.4,57.9*,i,1.9
O=C1NC(=O)N(c2ccc(F)cc2)C(=O)/C1=C/c1ccc(N2CCOCC2)cc1,-8.1,-13.2,-0.7,-46.5
CCN1C(=O)C(=C/C=C/c2ccco2)C(=O)N(CC)C1=S,47.0*,-300.4,-371.6,-0.7
Cc1ccc(-c2nc(N3CCOCC3)s[n+]2-c2ccccc2)cc1,-3.4,38.0*,6.0,9.3
COC(=O)C1=Nc2ccccc2/C1=C\c1c(O)n(C)c(=O)n(C)c1=O,-2.7,-30.0,-17.3,-30.6
Cn1c(O)c(/C=C2\N=c3ccccc3=C2CCNC(=S)NC2CC2)c(=O)n(C)c1=O,7.0,38.7*,.,-11.6
c1ccc(-c2nnc(C3CC(c4cccnc4)=NO3)o2)cc1 (configuration not stated),4.7,0.0,0.7,-8.7
CCCCCn1c(N)c(C(=O)NCCN2CCOCC2)c2nc3ccccc3nc21,-16.2,-23.8,-1.8,-10.5
O=C(c1ccc(Cl)cc1)C1CCCN(Cc2ccc3nonc3c2)C1 (configuration not stated),-11.1,47.8*,18.4,0.8
COC(=O)CNC(=O)c1cn(CCC#N)nc1-c1ccc(F)cc1,19.1,-0.3,-3.7,0.6
C/C1=C\[C@@H](C)C/C=C/[C@H]2[C@@H]3O[C@]3(C)[C@@H](C)[C@H]3[C@H](Cc4c[nH]c5ccccc45)NC(=O)[C@]32C(=O)/C=C/C(=O)[C@@H]1O,33.4*,-13.2,7.4,-6.3
Cc1cc(/C=C2/C(=O)NC(=O)N(Cc3ccco3)C2=O)c(C)n1-c1ccccc1,-5.4,-96.3,-14.7,3.6
O=C(NCCN1CCOCC1)c1ccc(Cl)nc1,.,-21.3,40.4*,-2.4
CCN1C[C@]2(CO)CC[C@H](OC)[C@@]34C5C[C@H]6[C@H](OC)C5[C@](O)(C[C@H]6OC)[C@@H](C(OC)C23)[C@@H]14 (some centres not stated),.,.,-5.6,.
OC(c1ccc(F)cc1)(c1ccc(F)cc1)[C@@H]1CCCN1,-22.4,43.4*,0.1,3.7
c1ccc(-c2ccc(-c3n(-c4ccccn4)c4ccccc4[n+]3-c3ccccn3)cc2)cc1,-15.3,34.2*,9.4,-8.3
COc1cc(N)c(Cl)cc1C(=O)NC1CN2CCC1CC2 (configuration not stated),.,-13.9,-8.0,.
CN(C)c1ccc(/C=C2/C(=O)NC(=O)N(Cc3ccco3)C2=O)cc1,-15.2,77.6*,-23.8,-19.3
CC1=CC2/C=C(\C)CCC(O)C(O)/C=C/C(=O)C23C(=O)NC(CC(C)C)C3C1C (configuration not stated),4.1,-10.1,-3.0,-3.3
SMILES,Mdm2 ligase inh,NCF1 inh,Rad51 HR inh,TbHK1 inh
O=C1NC(=S)N(Cc2ccco2)C(=O)/C1=C\c1cccs1,-6.4,-97.0,-37.2,80.6*
CSc1nnc(OC(=O)N(C)C)n1-c1ccc(Cl)cc1,-13.3,-12.4,0.9,-4.3
COc1ccccc1N(CC(=O)NC1CCCCC1)C(=O)c1cnn(C(C)C)c1,-9.7,33.1*,0.1,-6.1
Cc1c(C(c2ccc(Br)cc2)c2c(O)c3ccccc3oc2=O)c(=O)n(-c2ccccc2)n1C (configuration not stated),-11.0,52.6*,11.4,-5.7
O=C(N[C@H]1CP(=O)(Oc2ccccc2)O[C@H](COCc2ccccc2)[C@H]1O)C(Cl)(Cl)Cl (some centres not stated),-13.4,-5.7,-3.0,6.2
O=C(Nc1ccc(Cl)cc1C(=O)c1ccccc1Cl)c1ccco1,-11.1,-7.7,.,-3.4
C=Cc1ccc(Cn2c(C(=O)O)c(C=O)c3ccccc32)cc1,-3.3,-3.4,-19.6,-15.9
O=C(c1ccc(Cl)cc1)C1CCCN(Cc2cccc3ncccc23)C1 (configuration not stated),-15.2,-9.3,21.4,0.6
